Test results reported in ChEMBL document CHEMBL1123282, “Antiinflammatory activity of substituted 6-hydroxypyrimido[2,1-f]purine-2,4,8(1H,3H,9H)-triones. Atypical nonsteroidal antiinflammatory agents” (J Med Chem, 1986).
Values joined by “and” are separate entries in the source; they are usually repeats but may differ in a detail not shown here. Equal entries are not always repeated.

How the values were obtained:
Rattus norvegicus [1] = assay: Compound was tested for intestinal Ulcerogenic effect in rats, activity expressed as lesion score at a dose of 10 mg/kg; format: functional
Summary of the method: (§1)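 Normal fed rats were gavaged once daily for three consecutive days at 10–300 mg/kg and killed 24 h after the last dose. Intestines were examined for ulcers, recording incidence per group of 8 and a lesion score (±SE).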

Rattus norvegicus [2] = assay: Compound was tested in vivo against chronic adjuvant arthritic rat by prophylactic inhibition 2 degree paw. Relative potency with respect to (8-Benzyl-5-hydroxy-1,3-dimethyl-6-propyl-1H,8H-1,3,4b,8,9-pentaaza-fluorene-2,4,7-trione); format: functional
Rattus norvegicus [3] = assay: Compound was tested for gastric Ulcerogenic effect in rats, activity expressed as lesion length at a dose of 100 mg/kg
Rattus norvegicus [4] = assay: Antiinflammatory activity against collagen II arthritis in rats, activity % inhibition in noninjected paw edema; format: functional; set-up: concentration or dose not given beside the values
Summary of the method: (§2)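 Rats immunised with bovine articular-cartilage type II collagen (dissolved in 0.01 M AcOH for 24 h at 4 °C, dialysed against saline) mixed in equal volume with incomplete Freund's adjuvant. Paws were examined weekly for 7 weeks. An animal counted as arthritic at Δ paw volume ≥8.0 (injected paw) or ≥4.0 (noninjected paw). Bone lesions were scored on lateral-projection foot radiographs. 16 rats/group.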

Rattus norvegicus [5] = assay: In vivo antiinflammatory activity against rats by RPAR(reverse passive Arthus reaction) synovitis method; format: functional; set-up: concentration or dose not given beside the values
Summary of the method: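 Lewis rats, oral drug or placebo 1 h before iv BSA (2.28 mg in saline), then intraarticular rabbit anti-BSA (0.54 mg) into one knee and saline into the other, under light anesthesia. Second oral dose at 3 h; the total of both doses is the calculated dose. About 17 h after induction, subpatellar tissue with synovium is excised and weighed. Response is antibody-minus-saline knee weight, tested by analysis of variance.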

Rattus norvegicus [6] = assay: Compound was tested in vivo for antiinflammatory activity against chronic adjuvant arthritic rat by prophylactic inhibition 1 degree paw after peroral administration of 36 mg/kg of dose; conditions: po
Rattus norvegicus [7] = assay: Compound was tested for intestinal Ulcerogenic effect in rats, activity expressed as lesion score at a dose of 100 mg/kg; format: functional; summary of the method: as §1
Rattus norvegicus [8] = assay: Tested in vivo for antiinflammatory activity against chronic adjuvant arthritic rat by prophylactic inhibition 1 degree paw after peroral administration of 9 mg/kg of dose; format: functional; conditions: route oral
Summary of the method: (§3)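 Prophylactic regimen, rats. Adjuvant is heat-killed Mycobacterium tuberculosis ground to a fine powder in paraffin oil (6 mg/mL); 0.1 mL is injected into the left hind paw. Oral drug is given 1 h before adjuvant challenge, then for 21 consecutive days; controls receive methyl cellulose. Left (1°) and right (2°) hind paw volumes are measured by plethysmograph.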

Rattus norvegicus [9] = species on record: Rattus norvegicus; assay: Antiinflammatory activity by immune response to collagen II antigen in rats antibody titer was determined by passive hemagglutinination; format: functional
Summary of the method: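 In rats with bovine type II collagen/incomplete Freund's adjuvant arthritis, the antibody response to collagen II was titred by passive hemagglutination. The delayed-type hypersensitivity component, ear thickness 24 h after intrapinna antigen, was read at day 21.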

Rattus norvegicus [10] = species on record: Rattus norvegicus; assay: Antiinflammatory activity on the development of collagen II arthritis in rats, measured based on animals positive for arthritis by the presence of bone lesions; format: functional; summary of the method: as §2
[11] = target: Cyclooxygenase (Rattus norvegicus) (UniProt P35355+Q63921); assay: In vitro inhibitory activity against Prostaglandin G/H synthase in rat neutrophils at a dose of 50 uM
Rattus norvegicus [12] = assay: Antiinflammatory activity on the development of collagen II arthritis in rats, measured based on animals positive for arthritis by the presence of paw edema; format: functional; summary of the method: as §2
[13] = target: T1, Polyunsaturated fatty acid 5-lipoxygenase (Rattus norvegicus) (UniProt P12527); assay: In vitro inhibitory activity against Lipoxygenase in rat neutrophils at a dose of 50 uM
T1 sequence (whole entry): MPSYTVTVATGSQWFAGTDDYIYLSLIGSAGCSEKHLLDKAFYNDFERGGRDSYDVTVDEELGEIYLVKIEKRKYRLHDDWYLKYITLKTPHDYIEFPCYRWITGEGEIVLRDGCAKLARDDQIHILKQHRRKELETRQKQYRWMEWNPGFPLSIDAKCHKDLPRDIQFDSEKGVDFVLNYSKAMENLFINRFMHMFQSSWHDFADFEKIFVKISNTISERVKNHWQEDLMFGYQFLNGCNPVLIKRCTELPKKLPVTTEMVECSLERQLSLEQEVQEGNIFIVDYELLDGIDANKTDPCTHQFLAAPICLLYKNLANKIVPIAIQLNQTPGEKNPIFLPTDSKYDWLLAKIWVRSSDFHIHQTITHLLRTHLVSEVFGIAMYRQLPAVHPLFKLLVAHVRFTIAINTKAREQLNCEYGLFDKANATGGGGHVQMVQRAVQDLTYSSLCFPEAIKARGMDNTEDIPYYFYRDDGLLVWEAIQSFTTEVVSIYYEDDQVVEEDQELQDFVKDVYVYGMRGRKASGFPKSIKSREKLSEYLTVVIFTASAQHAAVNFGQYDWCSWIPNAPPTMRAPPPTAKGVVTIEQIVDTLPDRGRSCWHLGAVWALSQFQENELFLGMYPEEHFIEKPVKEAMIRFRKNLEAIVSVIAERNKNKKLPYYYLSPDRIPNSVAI
Summary of the method: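 Neutrophils come from the 4 h pleural exudate of male Wistar-Lewis rats given iv BSA plus intrapleural rabbit anti-BSA IgG. Cells are washed, red cells lysed with NH4Cl, and resuspended at about 5×10^6 cells/0.1 mL in Tris pH 7.4 with NaCl and 1 mM CaCl2. Cells are preincubated with compound 4 min at room temperature.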

Rattus norvegicus [14] = assay: Antiinflammatory activity against collagen II arthritis in rats, activity% inhibition in injected paw edema; format: functional; set-up: concentration or dose not given beside the values; summary of the method: as §2
Rattus norvegicus [15] = assay: Tested in vivo for antiinflammatory activity against chronic adjuvant arthritic rat by prophylactic inhibition 2 degree paw after peroral administration of 9 mg/kg of dose; format: functional; conditions: route oral; summary of the method: as §3
Rattus norvegicus [16] = assay: Compound was tested in vivo for antiinflammatory activity against chronic adjuvant arthritic rat by therapeutic inhibition 1 degree paw after peroral administration of 30 mg/kg of dose; format: functional; conditions: route oral
Rattus norvegicus [17] = assay: Compound was tested in vivo for antiinflammatory activity against chronic adjuvant arthritic rat by therapeutic inhibition 1 degree paw after peroral administration of 10 mg/kg of dose; format: functional; conditions: route oral
Rattus norvegicus [18] = assay: Compound was tested in vivo for antiinflammatory activity against chronic adjuvant arthritic rat by therapeutic inhibition 2 degree paw after peroral administration of 10 mg/kg of dose; format: functional; conditions: route oral
Rattus norvegicus [19] = assay: Compound was tested for intestinal Ulcerogenic effect in rats at a dose of 30 mg/kg; format: functional; summary of the method: as §1
Rattus norvegicus [20] = assay: Compound was tested in vivo for antiinflammatory activity against chronic adjuvant arthritic rat by therapeutic inhibition 2 degree paw after peroral administration of 3.3 mg/kg of dose; format: functional; conditions: route oral

In the case of CCCc1c(O)n(Cc2ccc(F)cc2)c2nc3c(c(=O)n(C)c(=O)n3C)n2c1=O, the Lesion length (Rattus norvegicus [1]) is reported as 0 mm rat-1, the Relative potency (Rattus norvegicus [2]) is reported as 1.2 and the Length (Rattus norvegicus [3]) is reported as 0.2 mm rat-1. For the same molecule, the Inhibition (Rattus norvegicus [4]) was 54.9%, the Inhibition (Rattus norvegicus [5]) was 53% and the inhibition in vivo at 36 mg/kg (Rattus norvegicus [6]) was 60%. The Lesion length (Rattus norvegicus [7]) was 0 mm rat-1, the inhibition in vivo at 9 mg/kg (Rattus norvegicus [8]) was 42% and the Antibody titer (Rattus norvegicus [9]) was 6.6. It also gave a Positive (Rattus norvegicus [10]) of 18.8%, an inhibition [11] of 36% and a Positive (Rattus norvegicus [12]) of 31.3%. The inhibition [13] was 0% and 8%, the Inhibition (Rattus norvegicus [14]) was 38.2% and the inhibition in vivo at 9 mg/kg (Rattus norvegicus [15]) was 49%.
CC(C)=CCc1c(O)n(Cc2ccc(F)cc2)c2nc3c(c(=O)n(C)c(=O)n3C)n2c1=O was tested, and the inhibition in vivo at 30 mg/kg (Rattus norvegicus [16]) was 59%, the Relative potency (Rattus norvegicus [2]) was 4.8 and the inhibition in vivo at 10 mg/kg (Rattus norvegicus [17]) was 38%. It also gave an Inhibition (Rattus norvegicus [4]) of 80.6%, an Inhibition (Rattus norvegicus [5]) of 29% and an inhibition in vivo at 36 mg/kg (Rattus norvegicus [6]) of 44%. For the same molecule, the inhibition in vivo at 9 mg/kg (Rattus norvegicus [8]) was 22%, the Antibody titer (Rattus norvegicus [9]) was 8.4 and the Positive (Rattus norvegicus [10]) was 14.3%. The inhibition [11] was 93%, the Positive (Rattus norvegicus [12]) was 21.4% and the inhibition [13] was 21% and 22%. The inhibition in vivo at 10 mg/kg (Rattus norvegicus [18]) was 67%, the Inhibition (Rattus norvegicus [14]) was 53.9% and the inhibition in vivo at 9 mg/kg (Rattus norvegicus [15]) was 35%. The Ulcer incidence (Rattus norvegicus [19]) was 0 number/group and the inhibition in vivo at 3.3 mg/kg (Rattus norvegicus [20]) was 43%.
In the case of CC(C)=CCc1c(O)n(Cc2ccccc2)c2nc3c(c(=O)n(C)c(=O)n3C)n2c1=O, the inhibition in vivo at 30 mg/kg (Rattus norvegicus [16]) is reported as 63%, the Lesion length (Rattus norvegicus [1]) is reported as 0 mm rat-1 and the Relative potency (Rattus norvegicus [2]) is reported as 3.1 and 4.3. It also gave a Length (Rattus norvegicus [3]) of 1 mm rat-1, an inhibition in vivo at 10 mg/kg (Rattus norvegicus [17]) of 54% and an Inhibition (Rattus norvegicus [4]) of 10.1%. The Inhibition (Rattus norvegicus [5]) was 26%, the Lesion length (Rattus norvegicus [7]) was 0.1 mm rat-1 and the inhibition in vivo at 9 mg/kg (Rattus norvegicus [8]) was 30%. For the same molecule, the Antibody titer (Rattus norvegicus [9]) was 10.9, the Positive (Rattus norvegicus [10]) was 40% and the inhibition [11] was 92%. The Positive (Rattus norvegicus [12]) was 46.7%, the inhibition [13] was 17% and 22% and the inhibition in vivo at 10 mg/kg (Rattus norvegicus [18]) was 70%. For the same molecule, the inhibition in vivo at 9 mg/kg (Rattus norvegicus [15]) was 76%, the Ulcer incidence (Rattus norvegicus [19]) was 0 number/group and the inhibition in vivo at 3.3 mg/kg (Rattus norvegicus [20]) was 42%.
